Laboratory results from ChEMBL document CHEMBL4007430, “Synthesis and Cytostatic and Antiviral Profiling of Thieno-Fused 7-Deazapurine Ribonucleosides” (J Med Chem, 2017).

Tests used:
[1] = Cytotoxicity against mrp-1/mdr-1 overexpressing human CEM-DNR-bulk cells assessed as cell growth inhibition after 72 hrs by MTS assay; assay type: functional, cell-based
Summary of the method: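 Cells were exposed to compound for 3 days, then stained with MTS as a quantitative metabolic read-out.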

[2] = test system: A549; assay: Cytotoxicity against human A549 cells assessed as cell growth inhibition after 72 hrs by MTS assay; assay type: functional, cell-based; settings: A549, 72 h
Summary of the method: (§1)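 Cells were exposed to compound for 3 days, then stained with MTS as a quantitative metabolic read-out. IC50 is the concentration that inhibits cell growth by 50%.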

[3] = test system: CCRF-CEM; assay: Inhibition of RNA synthesis in human CCRF-CEM cells assessed as decrease in BrU incorporation by measuring synthesized RNA levels at IC50 after 24 hrs by propidium iodide staining-based flow cytometric method (reference value: 53.09%); assay type: functional
[4] = test system: CCRF-CEM; assay: Cytotoxicity against human CCRF-CEM cells assessed as cell growth inhibition after 72 hrs by MTS assay
[5] = test system: HCT-116; assay: Cytotoxicity against human HCT116 cells assessed as cell growth inhibition after 72 hrs by MTS assay; assay type: functional, cell-based; settings: HCT-116, 72 h; summary of the method: as §1
[6] = test system: CCRF-CEM; assay: Inhibition of mitosis in human CCRF-CEM cells assessed as pH3Ser10 positive cells after 24 hrs by flow cytometric analysis; assay type: functional, cell-based
[7] = test system: HeLa S3; assay: Cytotoxicity against human HeLaS3 cells assessed as reduction in cell viability after 72 hrs by XTT assay; assay type: functional, cell-based; settings: HeLa S3, 72 h
Summary of the method: (§2)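 Cells were incubated with compound for 3 days. Viability was then measured with the XTT tetrazolium assay.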

[8] = test system: CCRF-CEM; assay: Cell cycle arrest in human CCRF-CEM cells assessed as accumulation at S phase at 5 times IC50 after 24 hrs by propidium iodide staining-based flow cytometric analysis (reference value: 44.20%); assay type: functional
[9] = test system: CCRF-CEM; assay: Inhibition of DNA synthesis in human CCRF-CEM cells assessed as decrease in BrdU incorporation by measuring synthesized DNA levels at IC50 after 24 hrs by propidium iodide staining-based flow cytometric analysis (reference value: 52.66%); assay type: functional
[10] = test system: Hepatitis C virus; assay: Anti-HCV activity against Hepatitis C virus genotype 1b infected in human Huh7 replicon cells after 96 hrs by luciferase reporter gene assay; assay type: functional, cell-based, Hepacivirus hominis; settings: Huh-7, 96 h
[11] = test system: HepG2; assay: Cytotoxicity against human HepG2 cells assessed as reduction in cell viability after 72 hrs by XTT assay; assay type: functional, cell-based; settings: HepG2, 72 h; summary of the method: as §2
[12] = test system: CCRF-CEM; assay: Cell cycle arrest in human CCRF-CEM cells assessed as accumulation at S phase at IC50 after 24 hrs by propidium iodide staining-based flow cytometric analysis (reference value: 44.20%); assay type: functional
[13] = test system: BJ; assay: Cytotoxicity against human BJ cells assessed as cell growth inhibition after 72 hrs by MTS assay; assay type: cell-based; summary of the method: as §1
[14] = test system: U2OS; assay: Cytotoxicity against human U2OS cells assessed as cell growth inhibition after 72 hrs by MTS assay; assay type: functional, cell-based
[15] = test system: CCRF-CEM; assay: Cell cycle arrest in human CCRF-CEM cells assessed as accumulation at G0/G1 phase at IC50 after 24 hrs by propidium iodide staining-based flow cytometric analysis (reference value: 41.11%); assay type: functional
[16] = test system: CCRF-CEM; assay: Cell cycle arrest in human CCRF-CEM cells assessed as accumulation at G2/M phase at IC50 after 24 hrs by propidium iodide staining-based flow cytometric analysis (reference value: 14.70%); assay type: functional
[17] = test system: CCRF-CEM; assay: Cell cycle arrest in human CCRF-CEM cells assessed as accumulation at G0/G1 phase at 5 times IC50 after 24 hrs by propidium iodide staining-based flow cytometric analysis (reference value: 41.11%); assay type: functional
[18] = test system: K562; assay: Cytotoxicity against human K562 cells assessed as cell growth inhibition after 72 hrs by MTS assay; assay type: functional, cell-based; settings: K562, 72 h; summary of the method: as §1
[19] = test system: HL-60; assay: Cytotoxicity against human HL60 cells assessed as reduction in cell viability after 72 hrs by XTT assay; assay type: functional, cell-based; settings: HL-60, 72 h; summary of the method: as §2
[20] = test system: CCRF-CEM; assay: Cell cycle arrest in human CCRF-CEM cells assessed as accumulation at G2/M phase at 5 times IC50 after 24 hrs by propidium iodide staining-based flow cytometric analysis (reference value: 14.70%); assay type: functional
[21] = test system: CCRF-CEM; assay: Inhibition of mitosis in human CCRF-CEM cells assessed as pH3Ser10 positive cells at IC50 after 24 hrs by flow cytometric analysis (reference value: 1.74%); assay type: functional
[22] = Cytotoxicity against human K562-TAX cells assessed as cell growth inhibition after 72 hrs by MTS assay; assay type: functional, cell-based; summary of the method: as §1
[23] = test system: CCRF-CEM; assay: Inhibition of DNA synthesis in human CCRF-CEM cells assessed as decrease in BrdU incorporation by measuring synthesized DNA levels at 5 times IC50 after 24 hrs by propidium iodide staining-based flow cytometric analysis (reference value: 52.66%); assay type: functional
[24] = test system: HCT-116; assay: Cytotoxicity against p53 deficient human HCT116 cells assessed as cell growth inhibition after 72 hrs by MTS assay; assay type: functional, cell-based; settings: HCT-116, 72 h; summary of the method: as §1
[25] = test system: CCRF-CEM; assay: Induction of apoptosis in human CCRF-CEM cells assessed as accumulation at subG1 phase at IC50 after 24 hrs by propidium iodide staining-based flow cytometric analysis (reference value: 2.32%); assay type: functional
[26] = test system: CCRF-CEM; assay: Induction of apoptosis in human CCRF-CEM cells assessed as accumulation at subG1 phase at 5 times IC50 after 24 hrs by propidium iodide staining-based flow cytometric analysis (reference value: 2.32%); assay type: functional
[27] = test system: CCRF-CEM; assay: Inhibition of RNA synthesis in human CCRF-CEM cells assessed as decrease in BrU incorporation by measuring synthesized RNA levels at 5 times IC50 after 24 hrs by propidium iodide staining-based flow cytometric method (reference value: 53.09%); assay type: functional
[28] = test system: MRC5; assay: Cytotoxicity against human MRC5 cells assessed as cell growth inhibition after 72 hrs by MTS assay; assay type: cell-based; settings: MRC5, 72 h; summary of the method: as §1
[29] = test system: CCRF-CEM; assay: Inhibition of mitosis in human CCRF-CEM cells assessed as pH3Ser10 positive cells at 5 times IC50 after 24 hrs by flow cytometric analysis (reference value: 1.74%); assay type: functional
[30] = Cytotoxicity against human HuH7 cells; assay type: cell-based, Huh-7
[31] = test system: Hepatitis C virus; assay: Anti-HCV activity against Hepatitis C virus genotype 2a infected in human Huh7 replicon cells after 96 hrs by luciferase reporter gene assay; assay type: functional, cell-based, Hepacivirus hominis; settings: Huh-7, 96 h

Structure (SMILES) | IC50 [1] | IC50 [2] | BrU+ cells (%) [3] | IC50 [4] | IC50 [5] | Activity [6] | IC50 [7] | Activity [8] | BrdU+ cells (%) [9] | EC50 [10] | IC50 [11] | Activity [12] | IC50 [13] | IC50 [14] | Activity [15] | Activity [16] | Activity [17] | IC50 [18] | IC50 [19] | Activity [20] | other results
Cc1ncnc2c1c1sccc1n2[C@@H]1O[C@H](CO)[C@@H](O)[C@H]1O | > 50000 nM | 210 nM | 33.92% | 20 nM | 50 nM | Dose-dependent effect | 720 nM | 56.18% | 50.76% | 110 nM | 440 nM | 57.85% | 150 nM | 200 nM | 29.74% | 12.41% | 28.72% | 140 nM | 210 nM | 15.1% | pH3Ser10+ cells (%) [21]: 0.89%; IC50 [22]: 720 nM; BrdU+ cells (%) [23]: 60.89%; IC50 [24]: 70 nM; Activity [25]: 13.5%; Activity [26]: 16.72%; BrU+ cells (%) [27]: 47.83%; IC50 [28]: 1660 nM; pH3Ser10+ cells (%) [29]: 3.55%; CC50 [30]: > 44400 nM; EC50 [31]: 60 nM
Cc1ncnc2c1c1ccsc1n2[C@@H]1O[C@H](CO)[C@@H](O)[C@H]1O | 33900 nM | 720 nM | 38.29% | 30 nM | 400 nM | Dose-dependent effect | 570 nM | 51.16% | 54.48% | 60 nM | 470 nM | 45.57% | > 50000 nM | 560 nM | 40.67% | 13.76% | 35.09% | 460 nM | 370 nM | 13.74% | pH3Ser10+ cells (%) [21]: 1.37%; IC50 [22]: 47600 nM; BrdU+ cells (%) [23]: 54.08%; IC50 [24]: 330 nM; Activity [25]: 2.35%; Activity [26]: 3.83%; BrU+ cells (%) [27]: 18.84%; IC50 [28]: > 50000 nM; pH3Ser10+ cells (%) [29]: 1.37%; CC50 [30]: > 44400 nM; EC50 [31]: 240 nM
